Data set [1] is filed under the species Homo sapiens. Kind of data set: Inhibition of ADP-induced aggregation of human platelets. The format is functional.
Data set [2] is described as follows: Aqueous solubility. It is filed as physicochemical. The conditions noted are these: water; read-out: S. The gist of the method:
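Water (0.5 mL) added to 10 mg compound at room temperature, diluted up to […] unless dissolution occurred.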

The target of data set [3] is T1, Phosphodiesterase 3 (Homo sapiens, UniProt Q14432+Q13370). Kind of data set: Inhibition of human platelet cAMP Phosphodiesterase PDE 3. A digest of the protocol:
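Human platelet cAMP PDE enzyme preparation; IC50 read from plots of cAMP hydrolysis against compound concentration; mean of duplicate determinations; BMY 20844 positive control.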

Data set [4] is filed under the species Oryctolagus cuniculus. Nature of the data set: Inhibition of laser induced thrombus formation in microvasculature of rabbit ear chamber. It is filed as functional, organism-based. A digest of the protocol:
(§1)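 Conscious rabbits, laser-induced microvessel thrombosis, oral dosing; 10 trials 2 h post-dose compared with 10 predose trials in same rabbit; mean thrombus area, % inhibition; at least three rabbits per compound.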

Data set [5] addresses T1, Phosphodiesterase 3. Nature of the data set: Inhibition of human platelet c-AMP phosphodiesterase PDE 3.
The subject of data set [6] is Oryctolagus cuniculus. Nature of the data set: Inhibition of laser induced thrombus formation in microvasculature of rabbit ear chamber at a peroral dose of 0.1 mg/kg. It is filed as functional. The conditions noted are these: route oral. The gist of the method:
as §1

Data set [7] is described as follows: Solubility in 0.25 N HCl solution. The format is physicochemical. Particulars: read-out: S. The gist of the method:
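Solubility tested as for water, 0.5 mL solvent on 10 mg solid at room temperature with up to […] dilution, but in 0.25 N HCl solution.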

Data set [8] is filed under the species Homo sapiens. Kind of data set: Inhibition of ADP induced aggregation of human platelets after 15 min of incubation of the drug with PRP prior to the addition of ADP. The format is functional. The conditions noted are these: 0.25 h.
Data set [9] has as its system Oryctolagus cuniculus. Nature of the data set: Inhibition of laser induced thrombus formation in microvasculature of rabbit ear chamber at dose of 0.03 mg/kg. It is filed as functional. The gist of the method: as §1
Data set [10] has as its system Oryctolagus cuniculus. Nature of the data set: Inhibition of laser induced thrombus formation in microvasculature of rabbit ear chamber at a dose of 0.3 mg/kg. It is filed as functional. A digest of the protocol: as §1
Data set [11] relates to Oryctolagus cuniculus. Kind of data set: Inhibition of laser induced thrombus formation in microvasculature of rabbit ear chamber at a peroral dose of 3 mg/kg. It is filed as functional. The conditions noted are these: route oral. The gist of the method:
as §1

In data set [12] the test system is Oryctolagus cuniculus. Nature of the data set: Inhibition of laser induced thrombus formation in microvasculature of rabbit ear chamber at a peroral dose of 1 mg/kg. The format is functional. The conditions noted are these: route oral. A digest of the protocol: as §1

pEC50, pIC50: −log10 of the molar value. Where only a bound is given, the exact number is not on record here.

For `O=C(CCCOc1ccc2[nH]c3nc(O)nc-3cc2c1)N1CCN(CC(=O)N2CCCC2)CC1`, in the data set filed under Homo sapiens [1], the pEC50 (in general, −log10 of the EC50, conventionally taken in molar units) is less than 4.25. In addition, the solubility in [2] was greater than 10000 µg/mL. The IC50 against Phosphodiesterase 3 [3] is recorded as 6 nM.
With `O=C(CCCCOc1ccc2[nH]c3nc(O)nc-3cc2c1)N1CCN(CC2CCCCC2)CC1`, in the data set filed under Homo sapiens [1], the pEC50 is 7.29. The IC50 in the data set listed under Oryctolagus cuniculus [4] is 0.03 mg/kg; at Phosphodiesterase 3 [5] it was 0.03 nM. Besides, the solubility in data set [2] was greater than 10000 µg/mL. Besides, the inhibition in vivo (as a rule, the relative decrease from the control value, in per cent) at 0.1 mg/kg with Oryctolagus cuniculus [6] is greater than 50%.
`CN1CCCC1CCNC(=O)CCCOc1ccc2[nH]c3nc(O)nc-3cc2c1` (centres undefined) had a pEC50 in the data set filed under Homo sapiens [1] of 4.10. In addition, in [7], the solubility was greater than 10000 µg/mL. Also, the IC50 against Phosphodiesterase 3 [5] was determined as 20 nM.
The molecule `O=C(CCCOc1ccc2[nH]c3nc(O)nc-3cc2c1)N1CCN(CC2CCCCC2)CC1` gave a pEC50 in the data set filed under Homo sapiens [1] of 6.29. In addition, in data set [2], the solubility is greater than 10000 µg/mL. In the data set filed under Homo sapiens [8], the pIC50 (commonly the negative decadic logarithm of the IC50, by convention in mol/L) is 7.00. At Phosphodiesterase 3 [5], the IC50 came to 0.4 nM.
For the molecule `O=C(CCCOc1ccc2[nH]c3nc(O)nc-3cc2c1)N1CCN(Cc2ccccc2)CC1`, the inhibition in vivo at 0.03 mg/kg in the data set on Oryctolagus cuniculus [9] came to 41%. In data set [2], the solubility was greater than 10000 µg/mL. In the data set with Oryctolagus cuniculus [10], this molecule yielded an inhibition in vivo at 0.3 mg/kg of 64%. Besides, at Phosphodiesterase 3 [5], the IC50 turned out to be 0.7 nM. Besides, in the data set on Oryctolagus cuniculus [6], the inhibition in vivo at 0.1 mg/kg was determined as 50%.
Take `Oc1nc2cc3cc(N4CCCCC4)ccc3[nH]c-2n1`: the pEC50 in the data set filed under Homo sapiens [1] was 6.05. This molecule yielded an inhibition in vivo at 3 mg/kg with Oryctolagus cuniculus [11] of 59%. Moreover, in the data set on Oryctolagus cuniculus [12], at 1 mg/kg the inhibition in vivo was 32%. Moreover, in data set [2], the solubility was greater than 10000 µg/mL.

Values taken from ChEMBL document CHEMBL1125486, “Inhibitors of blood platelet cAMP phosphodiesterase. 3. 1,3-Dihydro-2H-imidazo[4,5-b]quinolin-2-one derivatives with enhanced aqueous solubility” (J Med Chem, 1992).
